Among the data in ChEMBL document CHEMBL1157586 (Bioorg Med Chem, 2010) are IC50, solubility and Activity values, retold here.

Data set [1] concerns A2780. Description: Antiproliferative activity against human A2780 cells after 72 hrs by CellTiter-Glo luminescence assay. Particulars: A2780, 72 h.
The target of data set [2] is Cyclin-dependent kinase 2/cyclin A (Homo sapiens, UniProt P24941). Description: Inhibition of human CDK2/cyclin A expressed in Escherichia coli BL21 by scintillation proximity assay. In general terms: SPA uses beads or plates that emit light when radiolabelled molecules are held near them.
Data set [3] in a line: Solubility at pH 7. Particulars: buffer. Format: physicochemical.
Data set [4] concerns the target Mitogen-activated protein kinase 1 (Homo sapiens, UniProt P28482). Description: Inhibition of ERK2.
The nature of data set [5]: Solubility in 5% dextrose solution. Format: physicochemical.
For data set [6], the system named is A2780. Description: Cell cycle arrest in human A2780 cells assessed as accumulation at G0/G1 phase at 3 uM after 24 hrs by FACS analysis. Format: functional. The procedure, abridged:
(§1)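 A2780 cells (ECACC) seeded at 25000 cells/cm² in RPMI 1640, pH 7.4, with 10% FBS, 2 mM L-glutamine and penicillin–streptomycin, at 37 °C in 5% CO₂. After 24 h, treated for 24 h at 1 and 3 µM. Floating and trypsinised adherent cells pooled, PBS-washed, and DNA content analysed by flow cytometry.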
On the technique in general: A flow cytometer gives signals particle by particle.

The target of data set [7] is MAP kinase-activated protein kinase 2 (Homo sapiens, UniProt P49137). Description: Inhibition of MAPKAPK2 by scintillation proximity assay.
For data set [8], the target named is ALK tyrosine kinase receptor (Homo sapiens, UniProt Q9UM73). Description: Inhibition of ALK by scintillation proximity assay.
The target of data set [9] is Glycogen synthase kinase-3 beta (Homo sapiens, UniProt P49841). Description: Inhibition of GSK3-beta by scintillation proximity assay.
Data set [10] deals with A2780. Description: Inhibition of cellular DNA synthesis in human A2780 cells assessed as BrdU incorporation into nuclear DNA at 3 uM after 24 hrs by Hoechst 33342 staining-based microscopic analysis. The data set is classed as functional. More on the design: scale not given: the % may be the effect or the level left. The method, boiled down: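 A2780 human ovarian adenocarcinoma cells were seeded at 25000 cells/cm² in RPMI 1640 pH 7.4 with 10% FBS, 2 mM L-glutamine and penicillin–streptomycin. They were kept at 37 °C in 5% CO₂. After 24 h they were exposed to compound for 24 h. Floating and adherent cells were harvested with trypsin/EDTA, washed in PBS, and split for flow cytometry, immunoblot and BrdU incorporation.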

Data set [11] deals with Mast/stem cell growth factor receptor Kit (Homo sapiens, UniProt P10721). Description: Inhibition of cKit by scintillation proximity assay.
Data set [12] deals with Vascular endothelial growth factor receptor 2 (Homo sapiens, UniProt P35968). Description: Inhibition of VEGFR2 by scintillation proximity assay.
Data set [13] deals with Fibroblast growth factor receptor 1 (Homo sapiens, UniProt P11362). Description: Inhibition of FGFR1 by scintillation proximity assay.
For data set [14], the target named is Cell division cycle 7-related protein kinase (Homo sapiens, UniProt O00311). Description: Inhibition of CDC7 by scintillation proximity assay.
The target of the next data set is Aurora kinase B (Homo sapiens, UniProt Q96GD4). Description: Inhibition of Aurora B by scintillation proximity assay.
Data set [15] is described as follows: Inhibition of STK2 by scintillation proximity assay.
Data set [16] concerns the target Protein kinase C alpha type (Homo sapiens, UniProt P17252). Description: Inhibition of PKCalpha by scintillation proximity assay.
Data set [17] is described as follows: Inhibition of NIM by scintillation proximity assay.
The target in data set [18] is Mitogen-activated protein kinase 14 (Homo sapiens, UniProt Q16539). Description: Inhibition of p38alpha.
Data set [19] addresses Tyrosine-protein kinase ABL1 (Homo sapiens, UniProt P00519). Description: Inhibition of c-ABL by scintillation proximity assay.
Data set [20] deals with A2780. Description: Cell cycle arrest in human A2780 cells assessed as accumulation at G2/M phase at 3 uM after 24 hrs by FACS analysis. Format: functional. The procedure, abridged: as §1
Data set [21] concerns A2780. Description: Cell cycle arrest in human A2780 cells assessed as accumulation at S phase at 3 uM after 24 hrs by FACS analysis. Format: functional. The procedure, abridged: as §1
Data set [22] addresses Serine/threonine-protein kinase Nek6 (Homo sapiens, UniProt Q9HC98). Description: Inhibition of NEK6 by scintillation proximity assay.
Data set [23] concerns the target Serine/threonine-protein kinase PAK 4 (Homo sapiens, UniProt O96013). Description: Inhibition of PAK4 by scintillation proximity assay.
Data set [24] concerns the target Vascular endothelial growth factor receptor 3 (Homo sapiens, UniProt P35916). Description: Inhibition of VEGFR3 by scintillation proximity assay.
Data set [25] has as its target Insulin-like growth factor 1 receptor (Homo sapiens, UniProt P08069). Description: Inhibition of IGF1R by scintillation proximity assay.
Data set [26] deals with Hepatocyte growth factor receptor (Homo sapiens, UniProt P08581).
Data set [27] deals with Tyrosine-protein kinase JAK2 (Homo sapiens, UniProt O60674). Description: Inhibition of JAK2 by scintillation proximity assay.
In data set [28] the target is Serine/threonine-protein kinase Chk1 (Homo sapiens, UniProt O14757). Description: Inhibition of CHK1 by scintillation proximity assay.
Data set [29] has as its target cAMP-dependent protein kinase catalytic subunit alpha (Homo sapiens, UniProt P17612). Description: Inhibition of PKAalpha by scintillation proximity assay.
Data set [30] concerns the target Cyclin-dependent kinase 2/cyclin E1 (Homo sapiens, UniProt P24941). Description: Inhibition of CDK2/cyclin E by scintillation proximity assay. The data set is classed as protein-complex assay.
Data set [31] is described as follows: Inhibition of SULU1 by scintillation proximity assay.
Data set [32] concerns the target Proto-oncogene tyrosine-protein kinase receptor Ret (Homo sapiens, UniProt P07949). Description: Inhibition of RET by scintillation proximity assay.
The target of a further data set is Insulin receptor (Homo sapiens, UniProt P06213). Description: Inhibition of IR by scintillation proximity assay.
In a further data set the target is Aurora kinase A (Homo sapiens, UniProt O14965). Description: Inhibition of Aurora A by scintillation proximity assay.
In data set [33] the target is Inhibitor of nuclear factor kappa-B kinase subunit beta (Homo sapiens, UniProt O14920). Description: Inhibition of IKK2 by scintillation proximity assay.
Data set [34] can be described thus: Inhibition of CK2 by scintillation proximity assay.
Data set [35] concerns the target Serine/threonine-protein kinase PLK1 (Homo sapiens, UniProt P53350). Description: Inhibition of PLK1.
Data set [36] concerns the target Cyclin-dependent kinase 5/CDK5 activator 1 (Homo sapiens, UniProt Q00535). Description: Inhibition of CDK5/p25 by scintillation proximity assay. The data set is classed as protein-complex assay.
Data set [37] deals with Serine/threonine-protein kinase PLK2 (Homo sapiens, UniProt Q9NYY3). Description: Inhibition of PLK2 by scintillation proximity assay.
The target in data set [38] is Receptor-type tyrosine-protein kinase FLT3 (Homo sapiens, UniProt P36888). Description: Inhibition of FLT3 by scintillation proximity assay.
In data set [39] the target is Cyclin-dependent kinase 1/cyclin B1 (Homo sapiens, UniProt P06493). Description: Inhibition of CDK1/cyclin B. Format: protein-complex assay.
Data set [40] deals with RAC-alpha serine/threonine-protein kinase (Homo sapiens, UniProt P31749). Description: Inhibition of AKT1.
Data set [41] is described as follows: Inhibition of PDGFR by scintillation proximity assay.

≈ marks a conversion by molar mass, not a printed value.

Chain of Proto-oncogene tyrosine-protein kinase receptor Ret (P07949 whole entry): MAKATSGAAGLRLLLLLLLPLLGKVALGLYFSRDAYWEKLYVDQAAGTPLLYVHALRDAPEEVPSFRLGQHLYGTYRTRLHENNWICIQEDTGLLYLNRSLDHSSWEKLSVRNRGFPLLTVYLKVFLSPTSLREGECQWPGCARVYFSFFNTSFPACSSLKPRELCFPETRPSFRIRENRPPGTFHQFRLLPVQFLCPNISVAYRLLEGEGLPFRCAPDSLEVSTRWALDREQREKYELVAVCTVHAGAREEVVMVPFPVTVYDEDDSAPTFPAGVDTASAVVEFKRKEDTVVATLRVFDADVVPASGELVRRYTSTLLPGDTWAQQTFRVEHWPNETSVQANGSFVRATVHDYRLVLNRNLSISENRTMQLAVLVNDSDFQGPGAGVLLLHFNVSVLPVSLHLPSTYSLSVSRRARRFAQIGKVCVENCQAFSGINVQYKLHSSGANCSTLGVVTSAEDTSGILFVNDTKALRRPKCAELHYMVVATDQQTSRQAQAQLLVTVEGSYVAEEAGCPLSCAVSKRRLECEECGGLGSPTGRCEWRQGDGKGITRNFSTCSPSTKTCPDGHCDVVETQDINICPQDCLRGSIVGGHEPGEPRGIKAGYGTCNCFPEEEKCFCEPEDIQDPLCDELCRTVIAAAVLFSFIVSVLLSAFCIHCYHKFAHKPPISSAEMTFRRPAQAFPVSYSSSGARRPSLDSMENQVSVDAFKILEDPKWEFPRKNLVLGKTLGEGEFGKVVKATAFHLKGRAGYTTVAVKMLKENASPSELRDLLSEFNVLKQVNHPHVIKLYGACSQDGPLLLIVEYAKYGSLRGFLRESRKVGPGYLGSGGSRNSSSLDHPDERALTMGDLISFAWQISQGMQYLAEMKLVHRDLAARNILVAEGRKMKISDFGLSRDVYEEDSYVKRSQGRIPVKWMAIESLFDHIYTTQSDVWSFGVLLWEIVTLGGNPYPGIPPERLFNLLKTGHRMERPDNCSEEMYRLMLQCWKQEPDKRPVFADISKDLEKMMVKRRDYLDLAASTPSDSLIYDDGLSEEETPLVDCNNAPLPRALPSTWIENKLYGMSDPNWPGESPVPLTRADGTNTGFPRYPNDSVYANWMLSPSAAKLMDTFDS
Chain of Vascular endothelial growth factor receptor 3 (P35916 whole entry): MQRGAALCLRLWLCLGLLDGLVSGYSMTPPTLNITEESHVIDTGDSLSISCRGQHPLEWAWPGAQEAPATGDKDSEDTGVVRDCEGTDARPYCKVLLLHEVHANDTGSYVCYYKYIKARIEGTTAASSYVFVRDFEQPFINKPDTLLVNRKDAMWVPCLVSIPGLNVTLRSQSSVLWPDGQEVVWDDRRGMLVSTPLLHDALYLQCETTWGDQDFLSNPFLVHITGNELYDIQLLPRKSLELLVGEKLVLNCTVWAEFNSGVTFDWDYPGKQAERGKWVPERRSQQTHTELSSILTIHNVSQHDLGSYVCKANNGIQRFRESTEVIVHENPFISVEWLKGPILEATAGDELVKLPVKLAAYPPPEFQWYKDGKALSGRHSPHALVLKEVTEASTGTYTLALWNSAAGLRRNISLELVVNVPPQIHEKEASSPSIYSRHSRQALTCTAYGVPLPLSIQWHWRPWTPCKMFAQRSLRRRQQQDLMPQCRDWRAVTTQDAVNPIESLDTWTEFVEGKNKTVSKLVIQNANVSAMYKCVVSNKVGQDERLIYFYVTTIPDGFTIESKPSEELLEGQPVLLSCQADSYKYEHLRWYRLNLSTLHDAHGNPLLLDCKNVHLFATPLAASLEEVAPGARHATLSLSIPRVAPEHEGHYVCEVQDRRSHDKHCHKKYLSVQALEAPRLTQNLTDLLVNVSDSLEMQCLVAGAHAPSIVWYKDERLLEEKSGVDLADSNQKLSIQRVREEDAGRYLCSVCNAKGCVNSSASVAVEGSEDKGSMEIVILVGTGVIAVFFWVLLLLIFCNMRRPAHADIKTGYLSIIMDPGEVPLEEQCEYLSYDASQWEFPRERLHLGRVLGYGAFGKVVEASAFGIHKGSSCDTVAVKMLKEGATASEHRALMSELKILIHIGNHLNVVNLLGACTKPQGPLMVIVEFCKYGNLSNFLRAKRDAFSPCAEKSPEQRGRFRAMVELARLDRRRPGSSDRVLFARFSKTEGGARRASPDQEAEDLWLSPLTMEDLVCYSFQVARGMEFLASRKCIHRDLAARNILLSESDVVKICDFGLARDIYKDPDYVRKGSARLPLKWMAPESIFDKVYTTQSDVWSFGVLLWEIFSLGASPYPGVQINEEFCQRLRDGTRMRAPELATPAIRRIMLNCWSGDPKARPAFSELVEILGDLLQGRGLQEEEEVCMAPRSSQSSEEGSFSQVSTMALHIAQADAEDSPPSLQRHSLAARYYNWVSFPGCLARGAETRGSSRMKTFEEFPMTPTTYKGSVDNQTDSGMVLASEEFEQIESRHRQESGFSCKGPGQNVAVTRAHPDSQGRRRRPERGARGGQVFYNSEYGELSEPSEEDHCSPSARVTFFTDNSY
Chain of Cyclin-dependent kinase 5/CDK5 activator 1 (Q00535 whole entry): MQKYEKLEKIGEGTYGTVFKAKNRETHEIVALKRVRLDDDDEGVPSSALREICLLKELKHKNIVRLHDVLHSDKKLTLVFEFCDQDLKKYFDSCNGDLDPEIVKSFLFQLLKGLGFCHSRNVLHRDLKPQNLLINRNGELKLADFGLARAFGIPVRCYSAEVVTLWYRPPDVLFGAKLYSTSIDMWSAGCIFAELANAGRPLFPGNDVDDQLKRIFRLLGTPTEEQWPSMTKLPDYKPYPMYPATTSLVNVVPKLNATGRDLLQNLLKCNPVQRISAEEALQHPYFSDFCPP
Chain of Cyclin-dependent kinase 5/CDK5 activator 1 (Q15078 whole entry, further chain): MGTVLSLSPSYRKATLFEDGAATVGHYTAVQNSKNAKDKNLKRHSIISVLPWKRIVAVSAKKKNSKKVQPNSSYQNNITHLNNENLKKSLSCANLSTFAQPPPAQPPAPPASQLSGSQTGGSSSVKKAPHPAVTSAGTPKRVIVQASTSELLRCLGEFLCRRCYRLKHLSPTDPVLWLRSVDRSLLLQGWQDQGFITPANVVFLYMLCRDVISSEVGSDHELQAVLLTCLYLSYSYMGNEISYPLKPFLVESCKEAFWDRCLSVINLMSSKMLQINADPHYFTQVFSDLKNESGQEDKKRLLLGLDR
Chain of Vascular endothelial growth factor receptor 2 (P35968 whole entry): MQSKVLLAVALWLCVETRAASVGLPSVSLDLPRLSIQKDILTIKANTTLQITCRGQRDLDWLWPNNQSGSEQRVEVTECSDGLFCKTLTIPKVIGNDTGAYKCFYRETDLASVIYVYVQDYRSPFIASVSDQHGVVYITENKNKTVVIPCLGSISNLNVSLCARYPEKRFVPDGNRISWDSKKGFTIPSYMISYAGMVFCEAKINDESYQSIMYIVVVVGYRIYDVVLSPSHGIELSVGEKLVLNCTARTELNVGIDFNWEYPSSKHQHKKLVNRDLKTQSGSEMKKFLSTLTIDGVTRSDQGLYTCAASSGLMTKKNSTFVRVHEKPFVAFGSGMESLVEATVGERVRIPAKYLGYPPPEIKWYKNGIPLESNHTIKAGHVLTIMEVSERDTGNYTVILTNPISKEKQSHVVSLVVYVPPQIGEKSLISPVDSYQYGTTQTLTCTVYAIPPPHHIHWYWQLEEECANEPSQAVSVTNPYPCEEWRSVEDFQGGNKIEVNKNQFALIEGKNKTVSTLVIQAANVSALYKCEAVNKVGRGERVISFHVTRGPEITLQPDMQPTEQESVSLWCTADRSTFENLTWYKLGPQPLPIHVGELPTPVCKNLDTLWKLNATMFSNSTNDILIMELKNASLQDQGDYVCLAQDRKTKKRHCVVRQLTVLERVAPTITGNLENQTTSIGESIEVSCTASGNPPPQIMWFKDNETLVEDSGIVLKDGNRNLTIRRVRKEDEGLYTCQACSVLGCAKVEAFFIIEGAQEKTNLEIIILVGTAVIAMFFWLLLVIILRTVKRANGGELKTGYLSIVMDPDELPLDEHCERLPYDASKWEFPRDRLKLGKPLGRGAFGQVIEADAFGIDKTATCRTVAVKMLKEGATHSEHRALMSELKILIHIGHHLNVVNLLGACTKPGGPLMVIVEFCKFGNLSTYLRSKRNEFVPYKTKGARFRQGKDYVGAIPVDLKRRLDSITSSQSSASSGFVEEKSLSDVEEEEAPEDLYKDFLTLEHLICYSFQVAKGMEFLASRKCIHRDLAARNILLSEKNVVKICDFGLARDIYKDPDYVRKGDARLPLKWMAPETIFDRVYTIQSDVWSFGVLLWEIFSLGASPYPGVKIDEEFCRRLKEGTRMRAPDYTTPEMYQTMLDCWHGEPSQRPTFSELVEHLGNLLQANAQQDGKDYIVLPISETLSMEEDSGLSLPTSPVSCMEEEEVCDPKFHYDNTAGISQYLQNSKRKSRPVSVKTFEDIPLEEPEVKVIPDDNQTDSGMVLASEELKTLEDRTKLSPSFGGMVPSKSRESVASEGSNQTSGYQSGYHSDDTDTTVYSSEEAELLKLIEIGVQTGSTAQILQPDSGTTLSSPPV

Usually IC50 stands for the point on the concentration scale where inhibition reaches its midpoint. For orientation: solubility means the dissolved amount per volume that the medium holds. For `CN1CCC(C(=O)N2Cc3c(NC(=O)NCc4ccccc4)n[nH]c3C2(C)C)CC1`, the IC50 turned out to be 2.68 µM in the data set with A2780 [1] and 0.021 µM in data set [2]. Also, the solubility in data set [3] was more than 225 µM.

`CN1CCC(C(=O)N2Cc3c(NC(=O)c4ccsc4)n[nH]c3C2(C)C)CC1`: the IC50 is 0.14 µM in the data set on A2780 [1] and 0.005 µM in data set [2]. In [3], this compound came in with a solubility of more than 225 µM.

As for `CN1CCC(C(=O)N2Cc3c(NC(=O)c4cccc(F)c4)n[nH]c3C2(C)C)CC1`, the IC50 in the data set on A2780 [1] stood at 0.2 µM; in data set [2], 0.014 µM. Further, the solubility in [3] is more than 225 µM.

In the case of `CC1(C)c2[nH]nc(NC(=O)c3ccc(F)cc3)c2CN1C(=O)N1CCN(CCO)CC1`, the IC50 with A2780 [1] is more than 5 µM; in data set [2], 0.06 µM. Further, in data set [3], the solubility was more than 225 µM.

For `CC1(C)c2[nH]nc(NC(=O)c3ccc(F)cc3)c2CN1C(=O)C1CCN(C2CC2)CC1`, the IC50 with A2780 [1] is 0.38 µM; in data set [2] it was 0.068 µM. In data set [3], this compound registered a solubility of more than 225 µM.

For the compound `CN1CCC(C(=O)N2Cc3c(NC(=O)c4ccc(C(F)(F)F)cc4)n[nH]c3C2(C)C)CC1`, the IC50 in the data set on A2780 [1] came out at 0.06 µM; in [2] it was 0.026 µM. This compound registered a solubility in data set [3] of 191 µM (≈ 85.9 µg/mL).

As for `CN1CCC(C(=O)N2Cc3c(NC(=O)c4ccc(F)c(F)c4)n[nH]c3C2(C)C)CC1`, the IC50 in the data set with A2780 [1] stood at 0.1 µM; in data set [2] it was 0.014 µM. This compound also displayed a solubility in data set [3] of more than 225 µM.

As to `CC1(C)c2[nH]nc(NC(=O)c3ccc(F)cc3)c2CN1C(=O)C1CCNCC1`, the IC50 in the data set with A2780 [1] worked out at 0.65 µM; in [2], 0.03 µM. In addition, in data set [3], the solubility is 204 µM (≈ 78.6 µg/mL).

`CC(C)(C)C(=O)N1Cc2c(NC(=O)c3ccncc3)n[nH]c2C1(C)C`: the 50% inhibitory concentration (IC50) in the data set with A2780 [1] stood at 0.11 µM; in [2], 0.049 µM. Moreover, the solubility in data set [3] is 205 µM (≈ 70 µg/mL).

Regarding `CC(C)(C)C(=O)N1Cc2c(NC(=O)c3cccnc3)n[nH]c2C1(C)C`, the IC50 in the data set with A2780 [1] amounted to 0.69 µM; in [2], 0.05 µM. Moreover, the solubility in data set [3] came out at 207 µM (≈ 70.7 µg/mL).

On to `CCN1CCC(C(=O)N2Cc3c(NC(=O)c4ccc(F)cc4)n[nH]c3C2(C)C)CC1`, for which the IC50 with A2780 [1] came out at 0.29 µM; in [2] it was 0.03 µM. The same compound came in with a solubility in data set [3] of more than 225 µM.

With `CN1CCC(C(=O)N2Cc3c(NC(=O)c4ccc5ccccc5c4)n[nH]c3C2(C)C)CC1`, the results for the half-maximal inhibitory concentration (IC50) (with A2780 [1]; in [2]) were 0.27 µM and 0.027 µM, respectively. Further, in data set [3], the concentration in solution (solubility) came to 219 µM (≈ 94.5 µg/mL).

For the compound `CN1CCC(C(=O)N2Cc3c(NC(=O)c4ccncc4)n[nH]c3C2(C)C)CC1`, the results for the concentration for half-maximal inhibition (IC50) (in the data set on A2780 [1]; in [2]) were 0.5 µM and 0.025 µM, respectively. Moreover, in [3], the solubility was more than 225 µM.

Consider `CC(C)(C)C(=O)N1Cc2c(NC(=O)c3cc(F)cc(F)c3)n[nH]c2C1(C)C`, for which the IC50 in data set [4] is more than 10 µM; in data set [7] it was more than 10 µM; in the data set on A2780 [1], 0.31 µM; in data set [2] it was 0.06 µM; in data set [8], more than 10 µM; in data set [9], 3.63 µM. For the same compound, the half-inhibitory concentration (IC50) (in data set [11]; in data set [12]; in data set [13]; in data set [14]; on Aurora kinase B; in [15]) was more than 10 µM each time. The concentration for half-maximal inhibition (IC50) in [16], in data set [17], in data set [18], in [19], in data set [22] and in data set [23] was more than 10 µM throughout. The IC50 in data set [24], in data set [25], in [26], in [27], in data set [28] and in data set [29] was more than 10 µM each time. The 50% inhibitory concentration (IC50) in [30] was 0.09 µM; in data set [31], more than 10 µM; in data set [32], more than 10 µM; against Insulin receptor, more than 10 µM; at Aurora kinase A, more than 10 µM; in [33], more than 10 µM. For the same compound, the IC50 in data set [34] was more than 10 µM; in data set [35], more than 10 µM; in data set [36] it was 0.14 µM; in data set [37], more than 10 µM; in [38] it was more than 10 µM; in [39], 0.45 µM. Besides, the IC50 in data set [40] and in data set [41] was more than 10 µM throughout. The solubility in [5] was determined as 3.4 mg/mL (≈ 9.03 mM); in [3], 186 µM (≈ 70 µg/mL). The Activity in the data set on A2780 [6] is 22%; in the data set on A2780 [10], -96%; in the data set with A2780 [20] it was 26%; with A2780 [21], -52%.

As to `CN1CCC(C(=O)N2Cc3c(NC(=O)c4ccc(F)cc4)n[nH]c3C2(C)C)CC1`, the figures for the IC50 (in the data set on A2780 [1]; in [2]) were 0.12 µM and 0.023 µM, respectively. In addition, the solubility in data set [3] was more than 225 µM.
